Structures can show the parent of a compound that is named as a salt. Where two headings read alike, the source gives them in different places.
Experiments:
[1] = target: human fetal muscle AChR (α1β1γδ) in TE671 cells (Homo sapiens, UniProt P02708+P07510+P11230+Q07001); format: cell-based
[2] = target: Torpedo AChR ion channel ([3H]18-MC site) (Tetronarce californica, UniProt P02710+P02712+P02714+P02718); format: binding; conditions: for Ki / nH / ΔG: [3H]18-MC; for ΔG: 298K
[3] = system: α4β2 AChR; conditions: read-out: inhibitory potency; cited from earlier work
[4] = target: T1, Torpedo AChR (immobilized) (Tetronarce californica, UniProt P02710+P02712+P02714+P02718); assay: Binding kinetics by non-linear chromatography on CMAC-Torpedo AChR column; conditions: for Kd: Ka; for koff: 20 °C; for ΔG^20: Eq. (4); for kon: kon=koff·Ka
[5] = target: T2, Torpedo AChR (Tetronarce californica, UniProt P02710+P02712+P02714+P02718); assay: biochemical; format: binding; conditions: for apparent nH: [3H]cytisine binding enhancement; for fractional occupancy (θ): calculated with Eq. (2)
[6] = target: Torpedo AChR ion channel ([3H]ibogaine site) (Tetronarce californica, UniProt P02710+P02712+P02714+P02718); assay: [3H]ibogaine competition binding to Torpedo AChRs
[7] = target: T1, Torpedo AChR (immobilized); assay: Thermodynamic parameters by non-linear chromatography; format: binding; conditions: for Ea (drug dissociation): Arrhenius plot; for ΔG^20: Eq. (8), 293K; for ΔH^+: Eq. (10); for ΔH°: van't Hoff 10-25 °C
[8] = target: T2, Torpedo AChR; assay: Equilibrium binding of [3H]18-MC to Torpedo AChR native membranes
Outline: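 [3H]18-MC plus unlabelled ligand was added at 0.07–1.2 μM for 2 h at RT, then filtered. Nonspecific binding was measured with 100 μM unlabelled ligand. Kd was taken from the Rosenthal-Scatchard slope and sites/AChR from its x-intercept.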

[9] = target: Torpedo AChR ion channel ([3H]TCP site) (Tetronarce californica, UniProt P02710+P02712+P02714+P02718); assay: [3H]TCP competition binding to Torpedo AChRs in different conformational states; conditions: for Ki / nH / ΔG: [3H]TCP; for ΔG: 298K
[10] = system: α3β4 AChR; conditions: cited from earlier work
[11] = target: Torpedo AChR; conditions: cited from earlier work
[12] = target: AChR; conditions: cited from earlier work
[13] = target: Torpedo AChR; conditions: cited from earlier work; remark: listed apart in the source
[14] = epibatidine treated column (desensitized state)
[15] = α-BTx treated column (resting state)
[16] = 5 min pre-incubation IC50 comparison

Chain of Torpedo AChR ion channel ([3H]18-MC site) (P02710 25-461): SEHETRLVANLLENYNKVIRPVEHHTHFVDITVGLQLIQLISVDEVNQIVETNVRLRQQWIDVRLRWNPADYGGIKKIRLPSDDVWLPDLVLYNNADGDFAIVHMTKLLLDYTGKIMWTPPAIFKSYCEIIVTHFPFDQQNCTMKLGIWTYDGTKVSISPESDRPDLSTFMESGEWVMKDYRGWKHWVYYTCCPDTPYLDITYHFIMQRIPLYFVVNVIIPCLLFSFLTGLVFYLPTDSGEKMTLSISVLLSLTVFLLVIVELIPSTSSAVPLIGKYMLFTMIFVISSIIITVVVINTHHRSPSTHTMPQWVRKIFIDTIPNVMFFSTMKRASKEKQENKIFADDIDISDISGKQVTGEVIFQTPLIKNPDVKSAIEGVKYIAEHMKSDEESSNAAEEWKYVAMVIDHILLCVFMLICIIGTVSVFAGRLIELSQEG
Chain of Torpedo AChR ion channel ([3H]18-MC site) (P02712 25-493): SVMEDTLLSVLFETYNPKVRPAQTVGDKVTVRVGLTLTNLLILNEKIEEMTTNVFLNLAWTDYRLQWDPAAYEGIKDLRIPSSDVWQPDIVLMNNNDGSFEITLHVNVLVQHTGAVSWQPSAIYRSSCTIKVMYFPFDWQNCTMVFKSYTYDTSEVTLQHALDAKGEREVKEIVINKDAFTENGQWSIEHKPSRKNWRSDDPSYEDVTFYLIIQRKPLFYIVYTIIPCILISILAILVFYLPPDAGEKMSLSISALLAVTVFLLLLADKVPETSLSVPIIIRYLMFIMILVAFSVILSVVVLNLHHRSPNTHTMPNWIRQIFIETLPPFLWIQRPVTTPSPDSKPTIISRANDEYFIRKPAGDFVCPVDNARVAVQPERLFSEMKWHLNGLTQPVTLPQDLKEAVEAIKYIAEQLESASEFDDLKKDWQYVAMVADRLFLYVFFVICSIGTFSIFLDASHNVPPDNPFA
Chain of Torpedo AChR ion channel ([3H]18-MC site) (P02714 18-506): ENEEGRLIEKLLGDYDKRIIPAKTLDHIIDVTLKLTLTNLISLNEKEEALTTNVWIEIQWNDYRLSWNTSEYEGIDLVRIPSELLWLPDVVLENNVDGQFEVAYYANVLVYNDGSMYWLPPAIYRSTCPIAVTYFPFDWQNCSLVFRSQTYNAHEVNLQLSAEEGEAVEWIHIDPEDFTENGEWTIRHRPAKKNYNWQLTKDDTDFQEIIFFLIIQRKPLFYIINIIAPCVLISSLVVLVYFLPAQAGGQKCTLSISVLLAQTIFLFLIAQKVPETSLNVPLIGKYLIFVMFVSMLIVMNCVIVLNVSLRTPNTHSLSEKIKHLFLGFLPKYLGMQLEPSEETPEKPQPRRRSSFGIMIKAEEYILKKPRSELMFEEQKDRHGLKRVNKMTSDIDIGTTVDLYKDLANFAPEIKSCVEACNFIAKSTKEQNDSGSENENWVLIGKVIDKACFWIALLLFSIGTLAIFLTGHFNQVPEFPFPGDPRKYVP
Chain of Torpedo AChR ion channel ([3H]18-MC site) (P02718 22-522): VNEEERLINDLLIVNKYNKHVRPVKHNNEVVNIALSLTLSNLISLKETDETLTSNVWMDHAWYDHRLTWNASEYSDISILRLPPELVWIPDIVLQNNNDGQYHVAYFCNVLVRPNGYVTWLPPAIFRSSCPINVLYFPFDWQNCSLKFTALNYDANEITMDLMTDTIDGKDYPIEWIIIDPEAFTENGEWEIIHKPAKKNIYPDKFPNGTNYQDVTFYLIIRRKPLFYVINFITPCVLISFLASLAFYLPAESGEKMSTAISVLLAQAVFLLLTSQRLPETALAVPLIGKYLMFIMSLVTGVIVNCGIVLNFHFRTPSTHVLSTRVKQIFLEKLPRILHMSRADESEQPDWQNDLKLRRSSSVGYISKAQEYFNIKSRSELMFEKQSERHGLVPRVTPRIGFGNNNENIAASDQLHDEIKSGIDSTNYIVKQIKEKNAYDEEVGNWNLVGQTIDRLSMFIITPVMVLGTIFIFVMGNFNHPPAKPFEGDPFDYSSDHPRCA
Chain of Torpedo AChR ion channel ([3H]TCP site) (P02710 25-461): as the sequence (P02710 25-461) above
Chain of Torpedo AChR ion channel ([3H]TCP site) (P02712 25-493): as the sequence (P02712 25-493) above
Chain of Torpedo AChR ion channel ([3H]TCP site) (P02714 18-506): as the sequence (P02714 18-506) above
Chain of Torpedo AChR ion channel ([3H]TCP site) (P02718 22-522): as the sequence (P02718 22-522) above
T2 sequence (P02710 25-461): as the sequence (P02710 25-461) above
T2 sequence (P02712 25-493): as the sequence (P02712 25-493) above
T2 sequence (P02714 18-506): as the sequence (P02714 18-506) above
T2 sequence (P02718 22-522): as the sequence (P02718 22-522) above
Chain of Torpedo AChR ion channel ([3H]ibogaine site) (P02710 25-461): as the sequence (P02710 25-461) above
Chain of Torpedo AChR ion channel ([3H]ibogaine site) (P02712 25-493): as the sequence (P02712 25-493) above
Chain of Torpedo AChR ion channel ([3H]ibogaine site) (P02714 18-506): as the sequence (P02714 18-506) above
Chain of Torpedo AChR ion channel ([3H]ibogaine site) (P02718 22-522): as the sequence (P02718 22-522) above
Chain of human fetal muscle AChR (α1β1γδ) in TE671 cells (P02708 21-457): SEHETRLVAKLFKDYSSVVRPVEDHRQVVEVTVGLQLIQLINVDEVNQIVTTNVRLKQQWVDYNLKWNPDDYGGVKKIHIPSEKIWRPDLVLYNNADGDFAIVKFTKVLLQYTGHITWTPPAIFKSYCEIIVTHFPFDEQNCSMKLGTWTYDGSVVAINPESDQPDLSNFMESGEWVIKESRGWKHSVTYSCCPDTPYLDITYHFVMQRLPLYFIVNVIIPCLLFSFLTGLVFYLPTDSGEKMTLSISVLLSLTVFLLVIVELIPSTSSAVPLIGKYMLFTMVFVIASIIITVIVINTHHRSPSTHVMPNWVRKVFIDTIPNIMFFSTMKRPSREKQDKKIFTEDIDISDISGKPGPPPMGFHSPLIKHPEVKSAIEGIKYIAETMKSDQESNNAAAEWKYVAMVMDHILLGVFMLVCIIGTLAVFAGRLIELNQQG
Chain of human fetal muscle AChR (α1β1γδ) in TE671 cells (Q07001 22-517): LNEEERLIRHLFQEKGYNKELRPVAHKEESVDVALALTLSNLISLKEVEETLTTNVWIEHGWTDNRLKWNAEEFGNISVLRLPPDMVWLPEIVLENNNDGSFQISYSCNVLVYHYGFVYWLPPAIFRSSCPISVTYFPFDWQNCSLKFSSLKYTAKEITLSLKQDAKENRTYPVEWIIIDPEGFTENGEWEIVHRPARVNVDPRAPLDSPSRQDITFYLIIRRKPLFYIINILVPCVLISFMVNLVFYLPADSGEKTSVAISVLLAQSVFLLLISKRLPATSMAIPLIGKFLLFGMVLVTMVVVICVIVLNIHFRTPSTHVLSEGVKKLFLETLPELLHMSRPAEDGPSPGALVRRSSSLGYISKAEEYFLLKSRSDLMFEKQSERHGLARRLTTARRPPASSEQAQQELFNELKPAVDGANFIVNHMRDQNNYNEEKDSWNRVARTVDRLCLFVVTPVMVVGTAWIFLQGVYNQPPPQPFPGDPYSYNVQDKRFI
Chain of human fetal muscle AChR (α1β1γδ) in TE671 cells (P11230 24-501): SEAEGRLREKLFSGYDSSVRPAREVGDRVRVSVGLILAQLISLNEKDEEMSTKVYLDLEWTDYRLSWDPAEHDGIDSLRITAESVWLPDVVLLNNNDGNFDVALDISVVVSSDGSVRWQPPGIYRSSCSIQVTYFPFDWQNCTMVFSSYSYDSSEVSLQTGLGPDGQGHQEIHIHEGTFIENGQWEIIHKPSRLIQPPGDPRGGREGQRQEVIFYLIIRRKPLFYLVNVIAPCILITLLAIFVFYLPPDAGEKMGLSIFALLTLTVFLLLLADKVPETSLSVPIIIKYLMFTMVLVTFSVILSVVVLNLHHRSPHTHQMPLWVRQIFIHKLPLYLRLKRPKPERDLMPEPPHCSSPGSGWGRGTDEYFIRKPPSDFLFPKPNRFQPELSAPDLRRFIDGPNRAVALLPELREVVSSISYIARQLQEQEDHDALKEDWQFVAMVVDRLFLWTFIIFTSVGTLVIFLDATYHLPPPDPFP
Chain of human fetal muscle AChR (α1β1γδ) in TE671 cells (P07510 23-517): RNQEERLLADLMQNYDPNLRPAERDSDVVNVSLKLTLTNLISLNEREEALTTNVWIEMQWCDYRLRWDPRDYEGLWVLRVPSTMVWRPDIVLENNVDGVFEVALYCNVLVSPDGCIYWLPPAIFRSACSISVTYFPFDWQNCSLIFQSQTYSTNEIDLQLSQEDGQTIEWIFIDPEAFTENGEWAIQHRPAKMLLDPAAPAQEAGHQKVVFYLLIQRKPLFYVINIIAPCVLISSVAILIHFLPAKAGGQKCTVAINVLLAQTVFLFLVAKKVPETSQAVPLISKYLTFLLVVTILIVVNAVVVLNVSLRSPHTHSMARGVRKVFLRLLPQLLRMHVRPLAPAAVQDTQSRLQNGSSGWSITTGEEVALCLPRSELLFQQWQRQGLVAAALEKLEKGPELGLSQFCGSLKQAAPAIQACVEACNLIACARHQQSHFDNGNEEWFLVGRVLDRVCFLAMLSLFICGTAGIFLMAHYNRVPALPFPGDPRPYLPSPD
T1 sequence (P02718 22-522): as the sequence (P02718 22-522) above
T1 sequence (P02712 25-493): as the sequence (P02712 25-493) above
T1 sequence (P02714 18-506): as the sequence (P02714 18-506) above
T1 sequence (P02710 25-461): as the sequence (P02710 25-461) above

In the case of Clc1ccc(C2CC3CCC2N3)cn1 (racemic) [(±)-epibatidine, reference compound], the nH of activation ([1]; agonist activation) is reported as 1.23 ±0.06.
With COCC[C@H]1CC2CN3CCc4c([nH]c5ccccc45)[C@](C(=O)OC)(C2)[C@H]13 [18-MC, 18-methoxycoronaridine] the Ki ([2]; desensitized/CCh-bound state) was 470 ± 30 nM, the Ki ([2]; resting/α-BTx-bound state) was 1000 ± 100 nM and the “fold higher affinity for the desensitized AChR compared to the resting AChR” value ([2]; [3H]18-MC competition) was about 2 fold. The nH ([2]; desensitized/CCh-bound state) was 1.02 ±0.06, the ΔG ([2]; desensitized/CCh-bound state) was -8.63 ± 0.048 kcal/mol and the nH ([2]; resting/α-BTx-bound state) was 0.70 ± 0.05. For the same compound, the ΔG ([2]; resting/α-BTx-bound state) was -8.2 ± 0.072 kcal/mol, the IC50 [3] was over 20000 nM and the Kd [4, 14] was 337 nM. The Kd [4, 15] was 885 nM, the koff [4, 14] was 0.077 ± 0.001 s⁻¹ and the “ΔG^20” value [4, 14] was -8.68 ± 0.024 kcal/mol. For the same compound, the kon [4, 14] was 228000 ± 3000 M⁻¹ s⁻¹, the koff [4, 15] was 0.109 ± 0.005 s⁻¹ and the “ΔG^20” value [4, 15] was -8.1 ± 0.024 kcal/mol. For the same compound, the kon [4, 15] was 123000 ± 2000 M⁻¹ s⁻¹, the EC50 [5] was 300 ± 100 nM and the “fold more potent than ibogaine to induce AChR desensitization” value [5] was about 90 fold. The “apparent nH” value [5] was 0.81±0.20, the “increase of potency by longer pre-incubation periods” value ([1]; 4 or 24 h vs 5 min pre-incubation) was about 2 fold and the “fold more potent than PCP” value [1, 16] was about 4 fold. For the same compound, the “fold more potent than ibogaine” value [1, 16] was about 2 fold, the “nH (Hill coefficient)” value ([1]; pre-incubation 5 min) was 1.56 ±0.15 and the “nH (Hill coefficient)” value ([1]; pre-incubation 240 min) was 1.90 ±0.20. The “nH (Hill coefficient)” value ([1]; pre-incubation 1440 min) was 1.61 ±0.13, the “manner of inhibition of hα1β1γδ AChR” value ([1]; pre-treatment with 1, 10 and 100 μM) was “dose dependent and noncompetitive manner” and the Ki [6] was 610 ± 80 nM. For the same compound, the nH ([6]; [3H]ibogaine, desensitized/CCh-bound state) was 1.02 ±0.13, the ΔG ([6]; [3H]ibogaine, desensitized/CCh-bound state, 298K) was -8.48 ± 0.072 kcal/mol and the “inhibition of the specific binding of [3H]ibogaine” value ([6]; both conformational states (so in the source)) was about 100%. The “enthalpic contribution relative to the entropic contribution” value ([7]; desensitized AChR) was “more than 2 fold”, the “−TΔS°” value [7, 14] was -2.68 ± 0.287 kcal/mol and the “Ea (drug dissociation)” value [7, 14] was 5.35 ± 0.359 kcal/mol. The “ΔG^20” value [7, 14] was -8.68 ± 0.335 kcal/mol, the “ΔH^+” value [7, 14] was 4.78 ± 0.359 kcal/mol and the “ΔH°” value [7, 14] was -5.98 ± 0.263 kcal/mol. The “−TΔS°” value [7, 15] was -3.7 ± 0.263 kcal/mol, the “Ea (drug dissociation)” value [7, 15] was 3.92 ± 0.17 kcal/mol and the “ΔG^20” value [7, 15] was -8.13 ± 0.335 kcal/mol. The “ΔH^+” value [7, 15] was 3.32 ± 0.17 kcal/mol, the “ΔH°” value [7, 15] was -4.42 ± 0.263 kcal/mol and the Kd [8] was 230 ± 40 nM. For the same compound, the Ki ([9]; desensitized/CCh-bound state) was 170 ± 10 nM, the Ki ([9]; resting/α-BTx-bound state) was 1400 ± 100 nM and the “fold higher affinity in the desensitized AChR than in the resting AChR” value ([9]; [3H]TCP binding site) was about 8 fold. It also gave a nH ([9]; desensitized/CCh-bound state) of 1.11 ±0.07, a ΔG ([9]; desensitized/CCh-bound state) of -9.23 ± 0.024 kcal/mol and a nH ([9]; resting/α-BTx-bound state) of 0.89 ± 0.06. For the same compound, the ΔG ([9]; resting/α-BTx-bound state) was -7.98 ± 0.048 kcal/mol, the “inhibition of the specific binding of [3H]TCP” value ([9]; both conformational states) was about 100% and the IC50 [10] was 750 to 900 nM.
c1ccc(C2(N3CCCCC3)CCCCC2)cc1 [PCP, phencyclidine] gave a Ki ([2]; desensitized/CCh-bound state) of 410 ± 30 nM, a Ki ([2]; resting/α-BTx-bound state) of 730 ± 50 nM and a nH ([2]; desensitized/CCh-bound state) of 0.76 ± 0.03. For the same compound, the ΔG ([2]; desensitized/CCh-bound state) was -8.7 ± 0.024 kcal/mol, the nH ([2]; resting/α-BTx-bound state) was 0.88 ± 0.05 and the ΔG ([2]; resting/α-BTx-bound state) was -8.37 ± 0.048 kcal/mol. The “inhibition of the specific binding of [3H]18-MC” value ([2]; both conformational states) was about 100% and the “nH (Hill coefficient)” value ([1]; pre-incubation 5 min) was 2.30 ±0.04.
In the case of c1csc(C2(N3CCCCC3)CCCCC2)c1 [[^3H]TCP, [Piperidyl-3,4-^3H(N)]-(N-(1-(2 thienyl)cyclohexyl)-3,4-piperidine)], the Kd ([11]; desensitized state) is listed as 250 nM and the Kd ([11]; resting state) is listed as 830 nM.
For [3H]c1cc([3H])c(=O)n2c1[C@H]1CNC[C@H](C1)C2 [[^3H]cytisine, [^3H]cytisine hydrochloride, reference compound], the “fractional occupancy (θ)” value ([5]; bound to the desensitized AChR, 7.7 nM) was about 0.017% and the “fractional occupancy (θ)” value ([5]; bound to the resting AChR, nH = 1, 7.7 nM) was about 0.005%.
For O=c1cccc2n1C[C@@H]1CNC[C@H]2C1 [cytisine], the Ki ([12]; desensitized state) is given as 450 nM and the Ki ([12]; resting state) is given as 1600 nM.
Compound “[^3H]18-Methoxycoronaridine [[^3H]18-MC]” has a stoichiometric ratio ([8]; desensitized/CCh-bound state) of 0.86 ± 0.13 binding sites/AChR and a Kd ([8]; desensitized/CCh-bound state (1 mM CCh), Rosenthal-Scatchard plot) of 230 nM.
For [^3H]Ibogaine, the Kd [13] is listed as 5400 nM.
ibogaine gave a nH ([2]; desensitized/CCh-bound state) of 1.11 ±0.07, a ΔG ([2]; desensitized/CCh-bound state) of -6.86 ± 0.048 kcal/mol and a nH ([2]; resting/α-BTx-bound state) of 1.04 ±0.08. The ΔG ([2]; resting/α-BTx-bound state) was -6.76 ± 0.048 kcal/mol, the “apparent nH” value [5] was 0.99±0.22 and the “nH (Hill coefficient)” value ([1]; pre-incubation 5 min) was 2.00 ±0.29. The IC50 [10] was 220 nM.

Source: PMC3787694 (Biochimica et biophysica acta, 2010)
